Source: ChEMBL document CHEMBL3091279, “Discovery and SAR studies of methionine-proline anilides as dengue virus NS2B-NS3 protease inhibitors” (Bioorg Med Chem Lett, 2013)
Structures can show the parent of a compound that is named as a salt. Active and inactive are the calls of the source. The rule behind the calls is not given here. Non-standard residues stand in square brackets, D forms with d. Residues, ends and D or L forms follow the SMILES beside them. *: point of attachment. Pbf = Cc1c(C)c(S(=O)(=O)*)c(C)c2c1OC(C)(C)C2; Met(O2) = CS(=O)(=O)CC[C@H](N)C(=O)O; Met(O) = CS(=O)CC[C@H](N)C(=O)O; pNA = O=[N+]([O-])c1ccc(N*)cc1; Boc = CC(C)(C)OC(=O)*; NHBn = c1ccc(CN*)cc1; Tfa = O=C(C(F)(F)F)*; NHPh = c1ccc(N*)cc1

System: dengue virus type 2
Test: Inhibition of Dengue virus serotype 2 NS2B-NS3 protease using benzoyl-Nle-Lys-Arg-Arg-AMC as substrate assessed as remaining activity at 200 uM incubated for 3 mins followed by substrate addition by fluorescence spectrophotometric analysis relative to control
Summary of the method: (§1)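 DENV2 NS2B-NS3 protease expressed from a plasmid. Enzyme preincubated with inhibitor 3 min, then Bz-Nle-Lys-Arg-Arg-AMC (33 or 66 µM) added. Remaining activity read by fluorescence, ex 356/em 438 nm. Triplicate averages. Ki from Dixon plot (1/v vs inhibitor) at the two substrate levels.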

Structure (SMILES) | Activity [%]
CSCC[C@H](N)C(=O)N1CCC[C@H]1C(=O)Nc1ccccc1 (H-Met-Pro-NHPh) | 60
N[C@@H](Cc1ccccc1)C(=O)N1CCC[C@H]1C(=O)Nc1ccc([N+](=O)[O-])cc1 (H-Phe-Pro-pNA) | 31

Continued, values first:

Activity [%] | Structure (SMILES)
36 | CSCC[C@H](N)C(=O)N1CCC[C@H]1C(=O)NCc1ccc([N+](=O)[O-])cc1
25 | CC(C)(C)OC(=O)N[C@@H](Cc1ccccc1)C(=O)N1CCC[C@H]1C(=O)Nc1ccc([N+](=O)[O-])cc1 (Boc-Phe-Pro-pNA)

System: dengue virus type 2
Test: Inhibition of Dengue virus serotype 2 NS2B-NS3 protease using benzoyl-Nle-Lys-Arg-Arg-AMC as substrate assessed as remaining activity at 20 uM incubated for 3 mins followed by substrate addition by fluorescence spectrophotometric analysis relative to control
Summary of the method: as §1

Structure (SMILES) | Activity [%]
C[S+]([O-])CC[C@H](N)C(=O)N1CCC[C@H]1C(=O)Nc1ccc([N+](=O)[O-])cc1 (stereo partly specified) (H-[Met(O)]-Pro-pNA) | 99
N=C(N)NCCC[C@H](N)C(=O)N1CCC[C@H]1C(=O)Nc1ccc([N+](=O)[O-])cc1 (H-Arg-Pro-pNA) | 93
Cc1c(C)c(S(=O)(=O)NC(=N)NCCC[C@H](N)C(=O)N2CCC[C@H]2C(=O)Nc2ccc([N+](=O)[O-])cc2)c(C)c2c1OC(C)(C)C2 (H-Arg(Pbf)-Pro-pNA) | 106
CSCC[C@H](NCc1ccc([N+](=O)[O-])cc1)C(=O)N1CCC[C@H]1C(=O)Nc1ccc([N+](=O)[O-])cc1 | 38
CSCC[C@H](N)C(=O)N1CCC[C@H]1C(=O)Nc1cccc([N+](=O)[O-])c1 | 37
CSCC[C@H](N)C(=O)N1CCC[C@H]1C(=O)Nc1ccccc1[N+](=O)[O-] | 96
COc1ccc(CN[C@@H](CCSC)C(=O)N2CCC[C@H]2C(=O)Nc2ccc([N+](=O)[O-])cc2)cc1 | 90

The remaining lines, values ahead:

Activity [%] | Structure (SMILES)
90 | Cc1c(C)c(S(=O)(=O)NC(=N)NCCC[C@H](NC(=O)OC(C)(C)C)C(=O)N2CCC[C@H]2C(=O)Nc2ccc([N+](=O)[O-])cc2)c(C)c2c1OC(C)(C)C2 (Boc-Arg(Pbf)-Pro-pNA)
71 | CSCC[C@H](N)C(=O)N1CCC[C@@H]1C(=O)Nc1ccc([N+](=O)[O-])cc1
103 | CS(=O)(=O)CC[C@H](N)C(=O)N1CCC[C@H]1C(=O)Nc1ccc([N+](=O)[O-])cc1 (H-[Met(O2)]-Pro-pNA)

System: dengue virus type 2
Test: Inhibition of Dengue virus serotype 2 NS2B-NS3 protease using benzoyl-Nle-Lys-Arg-Arg-AMC as substrate assessed as remaining activity at 15 uM incubated for 3 mins followed by substrate addition by fluorescence spectrophotometric analysis relative to control
Summary of the method: as §1

Structure (SMILES) | Activity [%]
CSCC[C@H](N)C(=O)N1CCC[C@H]1C(=O)NCc1ccccc1 (H-Met-Pro-NHBn) | 58
CSCC[C@H](NC(=O)OC(C)(C)C)C(=O)N1CCC[C@H]1C(=O)Nc1ccc([N+](=O)[O-])cc1 (Boc-Met-Pro-pNA) | 45

Continued, values first:

Activity [%] | Structure (SMILES)
54 | CSCC[C@H](NC(=O)C(F)(F)F)C(=O)N1CCC[C@H]1C(=O)Nc1ccc([N+](=O)[O-])cc1 (Tfa-Met-Pro-pNA)
31 | CSCC[C@H](N)C(=O)N1CCC[C@H]1C(=O)Nc1ccc([N+](=O)[O-])cc1

System: dengue virus type 2
Test: Inhibition of Dengue virus serotype 2 NS2B-NS3 protease using benzoyl-Nle-Lys-Arg-Arg-AMC as substrate assessed as fluorescence changes after 0.2 to 1 min by fluorescence spectrophotometric analysis
Summary of the method: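 Fluorescence interference check. Fluorescence change over time followed in three parallel runs at 37 °C in pH 9.0 Tris buffer: NS2B-NS3 with inhibitor, NS2B-NS3 with Bz-Nle-Lys-Arg-Arg-AMC, and NS2B-NS3 with substrate plus inhibitor. Read at ex 356/em 438 nm.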

inhibition | Structure (SMILES)
Active | CSCC[C@H](NC(=O)OC(C)(C)C)C(=O)N1CCC[C@H]1C(=O)Nc1ccc([N+](=O)[O-])cc1 (Boc-Met-Pro-pNA)

System: not listed separately
Test: Competitive inhibition of Dengue virus serotype 2 NS2B-NS3 protease using benzoyl-Nle-Lys-Arg-Arg-AMC as substrate by Dixon plot analysis
Parameters: species or system dengue virus type 2
Summary of the method: as §1

Structure (SMILES) | Ki [µM]
CSCC[C@H](NC(=O)OC(C)(C)C)C(=O)N1CCC[C@H]1C(=O)Nc1ccc([N+](=O)[O-])cc1 (Boc-Met-Pro-pNA) | 10.5
CSCC[C@H](N)C(=O)N1CCC[C@H]1C(=O)Nc1ccc([N+](=O)[O-])cc1 | 4.9
